Read-outs that look alike come from different tables or passages of the source.

One experiment deals with Fl-pre-tRNA^Asp. In words: FA titration: binding of compounds to Fl-pre-tRNA^Asp. The note with it: for change in anisotropy (ΔFA) upon binding to Fl-pre-tRNA^Asp: Figure 4A, buffer B; for Kd: read-out: Kd for Fl-pre-tRNA^Asp, 37°C. The arrangement: species or system Bacillus subtilis. In a few lines:
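RNA first heat-denatured 3 min at 95°C, then refolded at 37°C. Kd taken from the dependence of the FA signal on compound concentration. Competition run at fixed compound with varied yeast tRNAMix in buffer B.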

The target of experiment [1] is Bacillus subtilis RNase P. Format: biochemical. As to conditions: read-out: IC50 for inhibition of RNase P; Buffer B (pH 7.2, 10 mM MgCl2, 100 mM KCl), 50 nM Fl-pre-tRNA^Asp, 0.4 nM RNase P, 4 nM P protein, 37°C.
A further experiment has as its system Escherichia coli RNase P. As to conditions: cited from earlier work.
A further experiment has as its target native yeast tRNA^Phe. As to conditions: cited from earlier work.
In experiment [2] the target is Dictyostelium discoideum RNase P. As to conditions: read-out: Ki (non-competitive); cited from earlier work.
A further experiment has as its target T1, B. subtilis RNase P (Bacillus subtilis, UniProt P25814).
T1 sequence (P25814 1-116): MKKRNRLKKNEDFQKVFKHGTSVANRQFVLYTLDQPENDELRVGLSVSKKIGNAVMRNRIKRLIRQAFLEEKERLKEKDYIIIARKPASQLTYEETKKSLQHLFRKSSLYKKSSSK
In words: RNase P cleavage activity in response to HTS reagents. The experiment is classed as biochemical. In a few lines:
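B. subtilis holoenzyme formed by adding P protein to refolded P RNA, 30 min at 37°C. Enzyme pre-incubated 30 min with 2% DMSO at 30°C. Reaction started with an equal volume of Fl-pre-tRNAAsp substrate, quenched with 80 mM CaCl2 at various times. Fluorescence polarization read at λex 485 nm / λem 520 nm.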

Where [3] appears, read: Buffer B + 12 mg/ml yeast tRNA^Mix.
Where [4] appears, read: Buffer B, 50 nM Fl-pre-tRNA^Asp.

For orientation: Kd means a measure of binding affinity in units of concentration. For orientation: IC50 means the point on the concentration scale where inhibition reaches its midpoint. By Ki is commonly meant the dissociation constant of the complex between target and ligand, obtained from inhibition or displacement. Regarding `NC[C@@H]1O[C@H](O[C@H]2[C@@H](O)[C@H](O[C@@H]3[C@@H](O)[C@H](N)C[C@H](N)[C@H]3O[C@H]3O[C@H](CN)[C@@H](O)[C@H](O)[C@H]3N)O[C@@H]2CO)[C@H](N)[C@@H](O)[C@@H]1O` [NeoB, neomycin B], the “change in anisotropy (ΔFA) upon binding to Fl-pre-tRNA^Asp” value in the experiment with Fl-pre-tRNA^Asp is on record as ~50 mA. The values for the Kd at Fl-pre-tRNA^Asp (setting [3]), on Fl-pre-tRNA^Asp (setting [4]) and at native yeast tRNA^Phe were 100 ± 20 µM, 90 ± 5 µM and 90 µM, respectively. Moreover, the IC50 in experiment [1] was 23 ± 3 µM; in the experiment on Escherichia coli RNase P, 0.06 mM. In addition, the Ki in experiment [2] was 143 µM.
On to `NC[C@H]1O[C@H](O[C@H]2[C@H](O)[C@@H](O[C@H]3O[C@H](CO)[C@@H](O)[C@H](N)[C@H]3O)[C@H](N)C[C@@H]2N)[C@H](N)[C@@H](O)[C@@H]1O` [KanB, kanamycin B], for which the “change in anisotropy (ΔFA) upon binding to Fl-pre-tRNA^Asp” value in the experiment on Fl-pre-tRNA^Asp is ~35 mA. Further, the Kd at Fl-pre-tRNA^Asp (setting [3]) was determined as 540 ± 60 µM; on Fl-pre-tRNA^Asp (setting [4]), 220 ± 20 µM. Moreover, the IC50 in experiment [1] came out at 52 ± 6 µM.
Take nonidet P-40 [NP-40]: the “effect on RNase P activity” value on B. subtilis RNase P (0.01–0.1% v/v) is on record as “unaffected”.
With Spiramycin, the “effect on steady-state turnover” value in the experiment on Escherichia coli RNase P is “activate the steady-state turnover”.
In the case of `COc1ccc(C[C@H](N)C(=O)N[C@H]2[C@@H](O)[C@H](n3cnc4c(N(C)C)ncnc43)O[C@@H]2CO)cc1` [puromycin], in the experiment on Escherichia coli RNase P, the IC50 is ~3 mM.
For `C[S+](C)[O-]` [DMSO, dimethyl sulfoxide], the “inhibition of RNase P activity” value against B. subtilis RNase P (2% DMSO) is recorded as 20%.
